Experimental data taken from ChEMBL document CHEMBL1126794, “2-(Quinuclidin-3-yl)pyrido[4,3-b]indol-1-ones and isoquinolin-1-ones. Potent conformationally restricted 5-HT3 receptor antagonists” (J Med Chem, 1993).

Assays:
Mustela putorius furo [1] = experiment: Inhibition of emesis induced by peroral administration of cisplatin in 6 ferrets at 0.001 mg/kg; type: functional; settings: route oral
Mustela putorius furo [2] = experiment: Inhibition of emesis induced by intravenous administration of cisplatin in 9 ferrets at 0.001 mg/kg; type: functional
Canis familiaris [3] = experiment: Inhibition of emesis induced by peroral administration of cisplatin in 6 dogs at 0.03 mg/kg (p<0.01); type: functional, Canis lupus familiaris; settings: route oral
Mustela putorius furo [4] = experiment: Inhibition of emesis induced by peroral administration of cisplatin in 6 ferrets at 0.01 mg/kg (p<0.005); type: functional; settings: route oral
Canis familiaris [5] = experiment: Inhibition of emesis induced by peroral administration of cisplatin in 6 dogs at 0.003 mg/kg; type: functional, Canis lupus familiaris; settings: route oral
Mustela putorius furo [6] = experiment: Inhibition of emesis induced by intravenous administration of cisplatin in 6 ferrets at 0.01 mg/kg (p<0.005); type: functional
Mustela putorius furo [7] = experiment: Inhibition of emesis induced by intravenous administration of cisplatin in 5 ferrets at 0.03 mg/kg (p<0.005); type: functional
Canis familiaris [8] = experiment: Inhibition of emesis induced by intravenous administration of cisplatin in 6 dogs at 0.03 mg/kg (p<0.01); type: functional, Canis lupus familiaris
Rattus norvegicus = experiment: Potency to inhibit bradycardiac effect measured by Von Bezold-Jarisch assay in 8 anesthetized rats; type: functional; settings: read-out: ID50 (the source's name)
Summary of the method: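 Male Sprague-Dawley rats, 250–380 g, under urethane (1.5 g/kg ip), with cannulated trachea and femoral veins; heart rate recorded by ECG. Lowest consistent bradycardic dose of 2-methyl-5-HT titrated iv, then given every 12 min. Increasing iv doses given 5 min before each challenge, with saline vehicle group.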

Mustela putorius furo [9] = experiment: Inhibition of emesis induced by peroral administration of cisplatin in 5 ferrets at 0.03 mg/kg (p<0.005); type: functional; settings: route oral
Mustela putorius furo [10] = experiment: Inhibition of emesis induced by intravenous administration of cisplatin in 5 ferrets at 0.003 mg/kg; type: functional
Canis familiaris [11] = experiment: Inhibition of emesis induced by peroral administration of cisplatin in 6 dogs at 0.1 mg/kg (p<0.01); type: functional, Canis lupus familiaris; settings: route oral
Mustela putorius furo [12] = experiment: Inhibition of emesis induced by intravenous administration of cisplatin in 6 ferrets at 0.1 mg/kg (p<0.005); type: functional
Canis familiaris [13] = experiment: Inhibition of emesis induced by intravenous administration of cisplatin in 6 dogs at 0.003 mg/kg (p<0.01); type: functional, Canis lupus familiaris
Mustela putorius furo [14] = experiment: Inhibition of emesis induced by peroral administration of cisplatin in 5 ferrets at 0.1 mg/kg (p<0.005); type: functional; settings: route oral
Mustela putorius furo [15] = experiment: Inhibition of emesis induced by peroral administration of cisplatin in 6 ferrets at 0.003 mg/kg (p<0.05); type: functional; settings: route oral
Canis familiaris [16] = experiment: Inhibition of emesis induced by intravenous administration of cisplatin in 6 dogs at 0.001 mg/kg (p<0.05); type: functional, Canis lupus familiaris
Canis familiaris [17] = experiment: Inhibition of emesis induced by peroral administration of cisplatin in 6 dogs at 0.01 mg/kg (p<0.01); type: functional, Canis lupus familiaris; settings: route oral
[18] = molecular target: T1, Serotonin 3 (5-HT3) receptor (Rattus norvegicus, UniProt P35563+Q9JJ16); experiment: Binding affinity against 5-hydroxytryptamine 3 (5-HT3) receptor in rat brain cortical membranes using radioligand [3H]quipazine; type: cell membranes
T1 sequence (P35563 whole entry): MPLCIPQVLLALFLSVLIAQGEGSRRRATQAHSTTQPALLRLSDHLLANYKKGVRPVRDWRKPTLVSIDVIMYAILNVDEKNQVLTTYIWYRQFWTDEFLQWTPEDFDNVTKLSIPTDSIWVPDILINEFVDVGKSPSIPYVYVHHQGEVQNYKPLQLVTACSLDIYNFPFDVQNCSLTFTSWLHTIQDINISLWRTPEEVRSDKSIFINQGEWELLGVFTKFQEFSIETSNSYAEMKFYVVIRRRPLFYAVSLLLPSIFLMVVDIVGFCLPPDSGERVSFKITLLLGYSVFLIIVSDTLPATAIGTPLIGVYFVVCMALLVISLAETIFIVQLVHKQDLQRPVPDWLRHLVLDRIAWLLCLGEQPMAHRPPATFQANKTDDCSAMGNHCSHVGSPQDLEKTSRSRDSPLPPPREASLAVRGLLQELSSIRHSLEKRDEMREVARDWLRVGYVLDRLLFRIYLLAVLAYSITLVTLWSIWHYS
T1 sequence (Q9JJ16 whole entry): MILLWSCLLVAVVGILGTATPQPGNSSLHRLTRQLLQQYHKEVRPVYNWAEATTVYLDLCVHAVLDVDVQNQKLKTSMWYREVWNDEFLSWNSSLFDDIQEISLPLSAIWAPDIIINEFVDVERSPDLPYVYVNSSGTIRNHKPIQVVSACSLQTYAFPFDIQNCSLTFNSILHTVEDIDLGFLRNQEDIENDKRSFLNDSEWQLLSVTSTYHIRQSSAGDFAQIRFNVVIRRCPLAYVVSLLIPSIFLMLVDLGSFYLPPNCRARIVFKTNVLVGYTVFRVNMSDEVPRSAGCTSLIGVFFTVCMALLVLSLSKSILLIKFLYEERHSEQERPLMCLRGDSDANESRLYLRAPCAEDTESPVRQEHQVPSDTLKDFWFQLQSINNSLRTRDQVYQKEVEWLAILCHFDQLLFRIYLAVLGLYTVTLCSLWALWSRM
Summary of the method: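 Rat cerebral cortex membranes, washed in 50 mM Tris pH 7.4, incubated 45 min at 25 °C in Tris-Krebs buffer pH 7.4 with 0.3–0.7 nM [3H]quipazine plus 0.1 μM paroxetine. Ten test concentrations from 1e-12 to 1e-4 M. Nonspecific binding defined with 1.0 μM racemic zacopride. Filtration, scintillation counting, IC50 by iterative fit, Ki by Cheng-Prusoff. Means of ≥3 determinations, or of two.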

Canis familiaris [19] = experiment: Inhibition of emesis induced by peroral administration of cisplatin in 6 dogs at 0.001 mg/kg; type: functional, Canis lupus familiaris; settings: route oral

## Cl.O=C1c2cccc3c2[C@H](CCC3)CN1[C@@H]1CN2CCC1CC2 [PALONOSETRON HYDROCHLORIDE]
Mustela putorius furo [1]
  No. of emetic episodes: 15.17
Mustela putorius furo [2]
  No. of emetic episodes: 9.67
Canis familiaris [3]
  No. of emetic episodes: 2.67
Mustela putorius furo [4]
  No. of emetic episodes: 2.17
Canis familiaris [5]
  No. of emetic episodes: 16.17
Mustela putorius furo [6]
  No. of emetic episodes: 0
Mustela putorius furo [7]
  No. of emetic episodes: 0
Canis familiaris [8]
  No. of emetic episodes: 1.33
Rattus norvegicus
  ED50: 0.02 µg/kg
Mustela putorius furo [9]
  No. of emetic episodes: 1.8
Mustela putorius furo [10]
  No. of emetic episodes: 0.6
Canis familiaris [11]
  No. of emetic episodes: 0
Mustela putorius furo [12]
  No. of emetic episodes: 0.17
Canis familiaris [13]
  No. of emetic episodes: 4.33
Mustela putorius furo [14]
  No. of emetic episodes: 0.8
Mustela putorius furo [15]
  No. of emetic episodes: 7.17
Canis familiaris [16]
  No. of emetic episodes: 7.17
Canis familiaris [17]
  No. of emetic episodes: 4
[18]
  Ki: 0.0398 nM
Canis familiaris [19]
  No. of emetic episodes: 12.83
